Measured values from ChEMBL document CHEMBL3396959, “Structural requirements for TLR7-selective signaling by 9-(4-piperidinylalkyl)-8-oxoadenine derivatives” (Bioorg Med Chem Lett, 2015).
Activity calls are given as the source filed them. The calls are words filed in the database; no cut-off is given here.

Tests used:
Toll-like receptor 7 = target: T1, Toll-like receptor 7 (Homo sapiens, UniProt Q9NYK1); assay: Activation of human TLR7 expressed in HEK293 cells after 24 hrs by NFkappaB-mediated SEAP reporter gene assay; format: cell-based
T1 sequence (Q9NYK1 whole entry): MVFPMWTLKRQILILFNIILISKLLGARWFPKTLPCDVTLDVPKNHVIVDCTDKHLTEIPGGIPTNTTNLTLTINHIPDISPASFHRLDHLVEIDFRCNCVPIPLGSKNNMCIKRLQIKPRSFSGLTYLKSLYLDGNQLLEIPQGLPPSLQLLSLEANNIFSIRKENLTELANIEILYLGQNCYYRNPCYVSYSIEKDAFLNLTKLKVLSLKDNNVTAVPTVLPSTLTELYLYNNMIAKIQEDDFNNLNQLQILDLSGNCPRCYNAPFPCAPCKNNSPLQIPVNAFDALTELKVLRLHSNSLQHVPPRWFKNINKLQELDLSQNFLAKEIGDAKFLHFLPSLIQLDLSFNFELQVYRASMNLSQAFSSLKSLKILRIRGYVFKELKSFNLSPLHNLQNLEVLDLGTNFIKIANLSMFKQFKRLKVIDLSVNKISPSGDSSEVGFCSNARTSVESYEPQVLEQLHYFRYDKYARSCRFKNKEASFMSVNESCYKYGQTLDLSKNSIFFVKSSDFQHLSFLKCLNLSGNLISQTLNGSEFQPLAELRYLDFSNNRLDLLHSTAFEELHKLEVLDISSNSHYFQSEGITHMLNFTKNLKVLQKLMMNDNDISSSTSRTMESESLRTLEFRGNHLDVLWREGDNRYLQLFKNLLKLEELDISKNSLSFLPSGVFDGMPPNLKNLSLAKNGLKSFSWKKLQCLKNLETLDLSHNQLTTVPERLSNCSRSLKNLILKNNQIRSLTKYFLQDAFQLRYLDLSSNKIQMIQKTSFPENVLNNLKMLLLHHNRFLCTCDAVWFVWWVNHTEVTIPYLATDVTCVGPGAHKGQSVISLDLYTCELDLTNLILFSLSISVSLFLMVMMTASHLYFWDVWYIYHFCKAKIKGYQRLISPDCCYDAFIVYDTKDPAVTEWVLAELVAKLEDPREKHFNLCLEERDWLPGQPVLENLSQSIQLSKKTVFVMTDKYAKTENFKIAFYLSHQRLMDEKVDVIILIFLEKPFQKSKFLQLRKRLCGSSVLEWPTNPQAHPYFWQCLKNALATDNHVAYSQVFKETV
Outline: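 HEK293 cells stably transfected with hTLR7 or hTLR8 plus an NF-kB-driven SEAP reporter were kept in DMEM/10% FBS with selection antibiotics. Aqueous compound formulations were added for 24 h, and supernatant SEAP was read colorimetrically. Points were run in triplicate and averaged. Activity was scaled to the maximum of a reference agonist set at 100%. EC50 was taken from dose-response curves with 95% CI.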

Toll-like receptor 8 = target: T2, Toll-like receptor 8 (Homo sapiens, UniProt Q9NR97); assay: Activation of human TLR8 expressed in HEK293 cells after 24 hrs by NFkappaB-mediated SEAP reporter gene assay; format: cell-based
T2 sequence (Q9NR97 whole entry): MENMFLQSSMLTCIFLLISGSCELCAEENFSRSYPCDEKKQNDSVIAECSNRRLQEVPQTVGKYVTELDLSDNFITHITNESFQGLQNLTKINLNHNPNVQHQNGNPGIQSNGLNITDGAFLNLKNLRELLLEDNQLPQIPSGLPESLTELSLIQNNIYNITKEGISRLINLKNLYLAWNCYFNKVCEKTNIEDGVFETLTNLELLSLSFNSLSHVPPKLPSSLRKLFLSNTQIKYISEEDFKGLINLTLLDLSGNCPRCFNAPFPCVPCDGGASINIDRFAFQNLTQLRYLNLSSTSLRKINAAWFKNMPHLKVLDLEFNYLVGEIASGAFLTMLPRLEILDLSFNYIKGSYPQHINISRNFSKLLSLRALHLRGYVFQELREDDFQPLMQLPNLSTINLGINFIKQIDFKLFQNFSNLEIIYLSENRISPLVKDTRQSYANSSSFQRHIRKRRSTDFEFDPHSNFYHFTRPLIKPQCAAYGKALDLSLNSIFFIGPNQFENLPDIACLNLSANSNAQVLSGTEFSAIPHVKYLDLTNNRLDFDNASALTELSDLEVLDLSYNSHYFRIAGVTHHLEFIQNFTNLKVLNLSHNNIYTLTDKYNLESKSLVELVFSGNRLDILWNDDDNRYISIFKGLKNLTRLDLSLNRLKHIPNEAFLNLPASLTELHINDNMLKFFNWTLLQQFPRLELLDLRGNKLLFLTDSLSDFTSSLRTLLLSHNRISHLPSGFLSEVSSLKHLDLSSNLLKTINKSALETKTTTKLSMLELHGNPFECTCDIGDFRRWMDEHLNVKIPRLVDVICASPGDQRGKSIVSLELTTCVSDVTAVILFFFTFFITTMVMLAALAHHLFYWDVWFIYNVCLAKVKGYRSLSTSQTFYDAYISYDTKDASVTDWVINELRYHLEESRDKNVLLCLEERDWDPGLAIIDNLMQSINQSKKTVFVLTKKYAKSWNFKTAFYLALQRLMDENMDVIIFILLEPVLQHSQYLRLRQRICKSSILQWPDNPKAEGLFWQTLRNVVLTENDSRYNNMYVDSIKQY
Outline: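 HEK293 cells stably transfected with hTLR7 or hTLR8 plus an NF-kB-driven SEAP reporter were kept in DMEM/10% FBS with selection antibiotics. Aqueous compound formulations were added for 24 h, and supernatant SEAP was read colorimetrically. Points were run in triplicate and averaged.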

HEK293 = assay: Toxicity against human TLR8 expressing HEK293 cells after 24 hrs by live/dead fixable aqua staining method; format: cell-based; conditions: hek293, 24 h
Outline: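 HEK293-hTLR8 reporter cells were stimulated with compound for 24 h. Cells were then incubated with Live/Dead fixable Aqua dye for 30 min, washed extensively, and read for viability by flow cytometry.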

PBMC [1] = assay: Induction of TNFalpha production in primary human PBMC after 24 hrs by ELISA method; format: functional, cell-based
Outline: (§1)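 Ficoll-isolated healthy-donor PBMCs at 0.5 × 10^6 cells/well in RPMI-1640/10% FBS were stimulated 24 h with aqueous compound. Supernatant TNFa was assayed with a […]. Data are from three donors in triplicate, with SEM shown.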

[2] = Induction of IL6 expression in human HLA-DR(+), CD11c(+) and CD123(-) expressing mDC after 24 hrs by intracellular cytokine staining method; format: functional; parameters: concentration or dose not given beside the values
Outline: (§2)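 PBMCs were stimulated with aqueous compound for 24 h, with GolgiPlug (10 ng/ml) present for the final 6 h. Cells were washed and surface-stained for lineage markers (mDC HLA-DR+ CD11c+ CD123−; pDC HLA-DR+ CD11c− CD123+). They were then permeabilized with Perm/Fix buffer and stained with fluorochrome-conjugated anti-cytokine antibodies for flow cytometry.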

PBMC [3] = assay: Induction of IFNgamma production in primary human PBMC after 24 hrs by ELISA method; format: functional, cell-based
PBMC [4] = assay: Induction of IFNalpha production in primary human PBMC at 0.001 to 10 uM after 24 hrs by ELISA method; format: functional, cell-based
Outline: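 Fresh healthy-donor PBMCs were isolated by Ficoll and plated at 0.5 × 10^6 cells/well in RPMI-1640/10% FBS with antibiotics. Aqueous compound formulations were added for 24 h across 0.0001–10 µM. Supernatant IFNa was measured by ELISA. Data are from three donors, each run in triplicate, with SEM shown.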

PBMC [5] = assay: Induction of TNFalpha production in primary human PBMC at 0.001 to 10 uM after 24 hrs by ELISA method; format: functional, cell-based; outline: as §1
PBMC [6] = assay: Reduction in IFNalpha production in primary human PBMC at >10 uM after 24 hrs by ELISA method; format: functional, cell-based
Homo sapiens [7] = species: Homo sapiens; assay: Induction of apoptosis in human HLA-DR(+), CD11c(-) and CD123(+) expressing pDC at 10 uM after 24 hrs by Annexin-V staining method; format: functional
Outline: (§3)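 PBMCs were stimulated for 24 h with compound at doses of 0.01 nM, 1 nM, 100 nM and 10 µM. Cells were phenotyped into mDC (HLA-DR+ CD11c+ CD123−) and pDC (HLA-DR+ CD11c− CD123+) and stained with Annexin-V to read apoptosis by flow cytometry.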

Homo sapiens [8] = species: Homo sapiens; assay: Induction of apoptosis in human HLA-DR(+), CD11c(+) and CD123(-) expressing mDC at 10 uM after 24 hrs by Annexin-V staining method; format: functional; outline: as §3
Homo sapiens [9] = species: Homo sapiens; assay: Induction of TNFalpha production in human HLA-DR(+), CD11c(+) and CD123(-) expressing mDC after 24 hrs by intracellular cytokine staining method; format: functional, cell-based; outline: as §2
Homo sapiens [10] = species: Homo sapiens; assay: Induction of INFalpha production in human HLA-DR(+), CD11c(+) and CD123(-) expressing mDC after 24 hrs by […]; format: functional
Homo sapiens [11] = species: Homo sapiens; assay: Induction of INFalpha production in human HLA-DR(+), CD11c(+) and CD123(-) expressing mDC after 24 hrs by intracellular cytokine staining method; format: functional, cell-based; outline: as §2
Homo sapiens [12] = species: Homo sapiens; assay: Induction of TNFalpha production in human HLA-DR(+), CD11c(-) and CD123(+) expressing pDC after 24 hrs by […]; format: functional
Homo sapiens [13] = species: Homo sapiens; assay: Induction of TNFalpha production in human HLA-DR(+), CD11c(-) and CD123(+) expressing pDC after 24 hrs by intracellular cytokine staining method; format: functional, cell-based; outline: as §2
Homo sapiens [14] = species: Homo sapiens; assay: Induction of INFalpha production in human HLA-DR(+), CD11c(-) and CD123(+) expressing pDC after 24 hrs by […]; format: functional
Homo sapiens [15] = species: Homo sapiens; assay: Induction of INFalpha production in human HLA-DR(+), CD11c(-) and CD123(+) expressing pDC after 24 hrs by intracellular cytokine staining method; format: functional, cell-based; outline: as §2
Homo sapiens [16] = species: Homo sapiens; assay: Induction of TNFalpha production in human HLA-DR(+), CD11c(+) and CD123(-) expressing mDC after 24 hrs by intracellular cytokine staining
Homo sapiens [17] = species: Homo sapiens; assay: Induction of apoptosis in human HLA-DR(+), CD11c(-) and CD123(+) expressing pDC at 1 nM after 24 hrs by Annexin-V staining method; format: functional; outline: as §3
Homo sapiens [18] = species: Homo sapiens; assay: Induction of apoptosis in human HLA-DR(+), CD11c(+) and CD123(-) expressing mDC at 1 nM after 24 hrs by Annexin-V staining method; format: functional; outline: as §3

EC50 (Toll-like receptor 7; read-out: EC50) [nM]	EC50 (Toll-like receptor 8; read-out: EC50) [nM]	SMILES	Activity (HEK293)	Activity (PBMC [1])	Activity [2] [%]	Activity (PBMC [3])	Activity (PBMC [4])	Activity (PBMC [5])	inhibition (PBMC [6])	also measured
150	131000	CCCCOc1nc(N)c2[nH]c(=O)n(CCCCC3CCNCC3)c2n1.Cl	Toxic	Active	22.3	Active	Active	Dose-dependent effect	Dose-dependent effect	
3950		CCCCOc1nc(N)c2[nH]c(=O)n(CC3CCNCC3)c2n1.Cl	Non-toxic	inactive	2.95	inactive	Active		Dose-dependent effect	Activity (Homo sapiens [7]): Active; Activity (Homo sapiens [8]): Active; Activity (Homo sapiens [9]): Dose-dependent effect; Activity (Homo sapiens [10]): Dose-dependent effect; Activity (Homo sapiens [11]): Dose-dependent effect; Activity (Homo sapiens [12]): Dose-dependent effect; Activity (Homo sapiens [13]): Dose-dependent effect; Activity (Homo sapiens [14]): Dose-dependent effect; Activity (Homo sapiens [15]): Dose-dependent effect; Activity (Homo sapiens [16]): Dose-dependent effect
230	29000	CCCCOc1nc(N)c2[nH]c(=O)n(CCCCCCC3CCNCC3)c2n1.Cl		Active	28.5	Active	Active	Dose-dependent effect	Dose-dependent effect	
		CCCCOc1nc(N)c2[nH]c(=O)n(C3CCNCC3)c2n1.Cl		inactive		inactive	inactive			EC50 (Toll-like receptor 7; hek293): Not Active; EC50 (Toll-like receptor 8; hek293): Not Active
620	260000	CCCCOc1nc(N)c2[nH]c(=O)n(CCCC3CCNCC3)c2n1.Cl	Non-toxic	Active	8.27	Active	Active	Dose-dependent effect	Dose-dependent effect	
150	231000	CCCCOc1nc(N)c2[nH]c(=O)n(CCC3CCNCC3)c2n1.Cl	Non-toxic	Active	4.91	Active	Active	Dose-dependent effect	Dose-dependent effect	
100		CCCCOc1nc(N)c2[nH]c(=O)n(CCCCCC3CCNCC3)c2n1.Cl	Toxic	Active	31.5	Active	Active	Dose-dependent effect	Dose-dependent effect	Activity (Homo sapiens [17]): Active; Activity (Homo sapiens [18]): inactive; Activity (Homo sapiens [9]): Dose-dependent effect; Activity (Homo sapiens [10]): Dose-dependent effect; Activity (Homo sapiens [11]): Dose-dependent effect; Activity (Homo sapiens [12]): Dose-dependent effect; Activity (Homo sapiens [13]): Dose-dependent effect; Activity (Homo sapiens [14]): Dose-dependent effect; Activity (Homo sapiens [15]): Dose-dependent effect; Activity (Homo sapiens [16]): Dose-dependent effect
